Here are results for 2 compounds from ChEMBL document CHEMBL4196017, “Design, synthesis and identification of silicon-containing HCV NS5A inhibitors with pan-genotype activity” (Eur J Med Chem, 2018).

One data set deals with Cytochrome P450 3A4 (Homo sapiens, UniProt P08684). Description: Inhibition of CYP3A4 in human liver microsomes at 1 to 10 uM using midazolam as substrate preincubated for 5 mins followed by NADPH addition measured after 30 mins by UPLC-MS/MS analysis relative to control. It is filed as ADME. To be noted: 0.5 h.
A short description of data set [1]: Metabolic stability in human liver microsomes assessed as parent compound remaining at 0.2 uM preincubated for 5 mins followed by NADPH addition measured up to 60 mins by UPLC-MS/MS analysis. To be noted: read-out: Stability. It is filed as ADME, microsome. Summed up: (§1)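 Pooled mouse, rat or human liver microsomes 0.2 mg/mL with 1 mM NADPH, 5 mM MgCl2, 100 mM potassium phosphate pH 7.4 and 0.2 µM compound; 5-min preincubation at 37 °C, NADPH start, sampled at 5, 15, 30, 60 min; ice-cold acetonitrile stop; UPLC-MS/MS; percent parent remaining at 60 min.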
(In general: Liver microsomes are a subcellular fraction often used to study metabolism.)

A short description of data set [2]: Protein binding in dog plasma at 1 uM after 6 hrs by UPLC-MS/MS based equilibrium dialysis method. The format is ADME, cell-free, Canis lupus familiaris. To be noted: read-out: PPB (converted). Summed up:
(§2)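 Equilibrium dialysis: plasma (pH 7.4) preincubated 15 min at 37 °C, spiked with compound at 1 or 10 µM (0.5% DMSO final); dialysed against 100 mM phosphate buffer pH 7.4, 6 h at 37 °C, 100 rpm; donor and receiver samples analysed by UPLC-MS/MS.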
Background: Equilibrium dialysis compares concentrations on both sides of a semipermeable membrane.

Data set [3] is described as follows: AUC (0 to t) in beagle dog at 2 mg/kg, po administered as single dose by UPLC-MS/MS analysis. The format is ADME, organism-based, Canis lupus familiaris. The conditions noted are these: in vivo.
A short description of data set [4]: Ratio of drug uptake in Sprague-Dawley rat liver to plasma at 10 mg/kg, ig administered as single dose measured after 2 hrs by UPLC-MS/MS analysis. It is filed as ADME, organism-based. The conditions noted are these: po.
The nature of data set [5]: Ratio of drug uptake in Sprague-Dawley rat liver to plasma at 10 mg/kg, ig administered as single dose measured after 8 hrs by UPLC-MS/MS analysis. The format is ADME, organism-based. The conditions noted are these: po.
The next data set addresses T1, Cytochrome P450 1A2 (Homo sapiens, UniProt P05177).
T1 sequence (P05177 whole entry): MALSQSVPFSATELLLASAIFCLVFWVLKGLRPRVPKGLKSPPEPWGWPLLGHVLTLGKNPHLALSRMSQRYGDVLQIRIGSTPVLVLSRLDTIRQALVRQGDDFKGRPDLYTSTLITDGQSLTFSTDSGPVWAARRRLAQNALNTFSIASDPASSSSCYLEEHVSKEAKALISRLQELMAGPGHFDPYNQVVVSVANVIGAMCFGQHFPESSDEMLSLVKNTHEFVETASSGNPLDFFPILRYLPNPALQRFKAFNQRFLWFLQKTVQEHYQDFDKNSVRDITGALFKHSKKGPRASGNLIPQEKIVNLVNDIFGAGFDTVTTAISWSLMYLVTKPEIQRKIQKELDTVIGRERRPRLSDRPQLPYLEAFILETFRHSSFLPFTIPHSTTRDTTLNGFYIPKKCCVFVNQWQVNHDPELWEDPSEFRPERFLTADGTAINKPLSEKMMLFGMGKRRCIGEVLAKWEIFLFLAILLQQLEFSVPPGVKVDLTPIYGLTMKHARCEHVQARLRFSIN
Put plainly: Inhibition of CYP1A2 in human liver microsomes at 1 to 10 uM using phenacetin as substrate preincubated for 5 mins followed by NADPH addition measured after 30 mins by UPLC-MS/MS analysis relative to control. It is filed as ADME. The conditions noted are these: 0.5 h.

Data set [6] can be described thus: Protein binding in rat plasma at 1 uM after 6 hrs by UPLC-MS/MS based equilibrium dialysis method. To be noted: read-out: PPB (converted). It is filed as ADME, cell-free. In short, it runs like this: as §2
Another data set has as its target T2, Cytochrome P450 2A6 (Homo sapiens, UniProt P11509).
T2 sequence (P11509 whole entry): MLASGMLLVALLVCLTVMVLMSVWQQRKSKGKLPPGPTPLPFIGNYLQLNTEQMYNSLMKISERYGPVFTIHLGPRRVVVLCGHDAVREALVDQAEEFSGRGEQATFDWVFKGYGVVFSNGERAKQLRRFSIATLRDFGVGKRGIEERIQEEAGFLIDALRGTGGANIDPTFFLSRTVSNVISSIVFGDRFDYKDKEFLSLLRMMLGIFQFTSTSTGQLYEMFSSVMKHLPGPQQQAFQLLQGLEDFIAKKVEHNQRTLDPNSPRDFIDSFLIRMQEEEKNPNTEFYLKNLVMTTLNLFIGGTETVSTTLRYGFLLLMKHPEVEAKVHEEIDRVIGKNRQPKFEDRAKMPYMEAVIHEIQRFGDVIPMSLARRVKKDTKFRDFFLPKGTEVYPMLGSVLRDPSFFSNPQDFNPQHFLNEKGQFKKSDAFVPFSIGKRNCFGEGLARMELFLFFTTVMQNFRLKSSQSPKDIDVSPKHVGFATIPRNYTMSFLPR
Description: Inhibition of CYP2A6 in human liver microsomes at 1 to 10 uM using coumarin as substrate preincubated for 5 mins followed by NADPH addition measured after 30 mins by UPLC-MS/MS analysis relative to control. It is filed as ADME. To be noted: 0.5 h.

The nature of data set [7]: Ratio of drug uptake in Sprague-Dawley rat liver to plasma at 10 mg/kg, ig administered as single dose measured after 0.5 hrs by UPLC-MS/MS analysis. The format is ADME, organism-based. To be noted: po.
Another data set addresses T3, Cytochrome P450 2B6 (Homo sapiens, UniProt P20813).
T3 sequence (P20813 whole entry): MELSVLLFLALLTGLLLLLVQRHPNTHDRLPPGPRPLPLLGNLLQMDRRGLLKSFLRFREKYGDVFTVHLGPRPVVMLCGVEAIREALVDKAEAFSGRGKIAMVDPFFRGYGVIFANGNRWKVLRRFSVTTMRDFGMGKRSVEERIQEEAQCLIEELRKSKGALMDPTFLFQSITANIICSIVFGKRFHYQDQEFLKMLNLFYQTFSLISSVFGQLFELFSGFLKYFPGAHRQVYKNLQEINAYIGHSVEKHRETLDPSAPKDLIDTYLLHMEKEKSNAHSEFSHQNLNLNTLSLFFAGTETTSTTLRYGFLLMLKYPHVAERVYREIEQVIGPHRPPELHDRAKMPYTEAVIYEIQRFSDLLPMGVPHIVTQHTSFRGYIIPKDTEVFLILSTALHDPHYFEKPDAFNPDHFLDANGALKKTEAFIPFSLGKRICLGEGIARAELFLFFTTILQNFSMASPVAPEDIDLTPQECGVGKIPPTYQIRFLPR
Description: Inhibition of CYP2B6 in human liver microsomes at 1 to 10 uM using bupropion hydrochloride as substrate preincubated for 5 mins followed by NADPH addition measured after 30 mins by UPLC-MS/MS analysis relative to control. It is filed as ADME. To be noted: 0.5 h.

The nature of data set [8]: Protein binding in mouse plasma at 10 uM after 6 hrs by UPLC-MS/MS based equilibrium dialysis method. The format is ADME, cell-free. The conditions noted are these: read-out: PPB (converted). Summed up: as §2
Data set [9] can be described thus: Metabolic stability in mouse liver microsomes assessed as parent compound remaining at 0.2 uM preincubated for 5 mins followed by NADPH addition measured up to 60 mins by UPLC-MS/MS analysis. It is filed as ADME, microsome. The conditions noted are these: read-out: Stability. Summed up: as §1
Data set [10] is described as follows: Apparent permeability from basolateral to apical side in human Caco2 cells after 90 mins by UPLC-MS/MS analysis. The format is ADME, cell-based. The conditions noted are these: Caco-2. Summed up: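 Caco-2 cells on Transwell inserts grown 21-23 days to TEER ≥200 Ω cm²; rinsed with warm HBSS, preincubated 30 min at 37 °C in 2% BSA with or without inhibitor; compound in 2% BSA added apical or basolateral, 90 min at 37 °C; receiver sampled, UPLC-MS/MS; duplicate; Papp calculated.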

By AUC(0-t) is commonly meant the area under the concentration-time curve up to a stated or last time point. High values mean high exposure, low ones low exposure. One may read the Kp as tissue or fluid exposure divided by exposure in the circulation. As a reminder, the Papp B→A is how fast a substance crosses the layer from the basolateral side.

Chain of Cytochrome P450 3A4 (P08684 whole entry): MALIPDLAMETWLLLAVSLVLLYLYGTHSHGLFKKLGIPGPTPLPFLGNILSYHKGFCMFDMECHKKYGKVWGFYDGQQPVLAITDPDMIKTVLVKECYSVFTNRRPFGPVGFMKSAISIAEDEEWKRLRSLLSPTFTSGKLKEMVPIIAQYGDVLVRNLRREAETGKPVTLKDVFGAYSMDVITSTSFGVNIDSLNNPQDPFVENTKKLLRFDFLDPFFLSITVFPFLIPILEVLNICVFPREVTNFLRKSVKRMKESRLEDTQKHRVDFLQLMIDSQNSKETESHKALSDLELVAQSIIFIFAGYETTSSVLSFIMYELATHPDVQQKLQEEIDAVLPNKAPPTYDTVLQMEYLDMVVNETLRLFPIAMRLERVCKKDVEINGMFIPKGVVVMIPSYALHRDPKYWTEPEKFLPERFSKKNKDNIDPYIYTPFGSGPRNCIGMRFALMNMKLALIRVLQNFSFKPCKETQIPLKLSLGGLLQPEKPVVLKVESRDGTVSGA

With `COC(=O)N[C@H](C(=O)N1CCC[C@H]1C(=O)Nc1ccc([C@@H]2CC[C@@H](c3ccc(NC(=O)[C@@H]4CCCN4C(=O)[C@@H](NC(=O)OC)C(C)C)cc3)N2c2ccc(C(C)(C)C)cc2)cc1)C(C)C` [OMBITASVIR], the “inhibition (INH)” value against Cytochrome P450 3A4, on Cytochrome P450 1A2, against Cytochrome P450 2A6 and against Cytochrome P450 2B6 was “Not Active” in each case. The remaining at 1 h, 0.2 µM in data set [1] came to 96.2%; in data set [9], 88.7%. Moreover, the fraction unbound at 6 h, 1 µM in data set [2] and in data set [6] was 2e-05 in each case. The compound also returned an AUC(0-t) in data set [3] of 188 ng·h/mL. Also, in data set [4], the Kp at 2 h came to 24.6. Also, the Kp at 8 h in [5] amounted to 33.5. For the same compound, the Kp at 0.5 h in [7] came to 43.4. For the same compound, the fraction unbound at 6 h, 10 µM in data set [8] is 1e-05. Besides, the Papp B→A at 1.5 h in [10] was determined as 0.54 ×10⁻⁶ cm/s.
As to `CC[Si](CC)(CC)c1ccc(N2[C@H](c3ccc(NC(=O)[C@@H]4CCCN4C(=O)[C@@H](NC(=O)OC)C(C)C)cc3)CC[C@H]2c2ccc(NC(=O)[C@@H]3CCCN3C(=O)[C@@H](NC(=O)OC)C(C)C)cc2)cc1`, the “inhibition (INH)” value against Cytochrome P450 3A4, against Cytochrome P450 1A2, against Cytochrome P450 2A6 and on Cytochrome P450 2B6 was “Not Active” throughout. In addition, the remaining at 1 h, 0.2 µM came to 85.6% in data set [1] and 92.7% in [9]. For the same compound, the fraction unbound at 6 h, 1 µM in data set [2] was 4e-05; in data set [6] it was 9e-05. Further, the AUC(0-t) in [3] is 605 ng·h/mL. The partition ratio (Kp) at 2 h in data set [4] was 28.1. In [5], the Kp at 8 h came to 52.9. Also, the Kp at 0.5 h in data set [7] stood at 7.22. In addition, in data set [8], the fraction unbound at 6 h, 10 µM was 0.00011. The apparent permeability from basolateral to apical (Papp B→A) at 1.5 h in [10] was determined as 0.05 ×10⁻⁶ cm/s.
